Test results as given in ChEMBL document CHEMBL3860041, “Synthesis, biological evaluation and molecular modeling study of some new methoxylated 2-benzylthio-quinazoline-4(3H)-ones as nonclassical antifolates” (Bioorg Med Chem Lett, 2016).

Tests used:
[1] = Growth inhibition of human LOXIMVI cells at 10 uM after 48 hrs by SRB assay relative to control; type: functional; conditions: LOX IMVI, read-out: GI
Method in brief: (§1)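 NCI 60-cell-line panel, nine tumor subpanels; compounds tested at a single dose of 10 μM in the primary screen.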

[2] = Growth inhibition of human RXF393 cells at 10 uM after 48 hrs by SRB assay relative to control; type: functional; conditions: RXF 393, 48 h, read-out: GI; method in brief: as §1
[3] = Growth inhibition of human 786-0 cells at 10 uM after 48 hrs by SRB assay relative to control; type: functional; conditions: 786-0, 48 h, read-out: GI; method in brief: as §1
[4] = Growth inhibition of human SK-MEL-28 cells at 10 uM after 48 hrs by SRB assay relative to control; type: functional; conditions: SK-MEL-28, 48 h, read-out: GI
Method in brief: (§2)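 Primary screen across the full NCI 60 human tumour cell line panel, which covers nine tumour subpanels. A single dose of 10 μM was applied to each line, and growth was recorded for each cell line.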

[5] = Growth inhibition of human A498 cells at 10 uM after 48 hrs by SRB assay relative to control; type: functional; conditions: A498, 48 h, read-out: GI; method in brief: as §1
[6] = Growth inhibition of human UACC62 cells at 10 uM after 48 hrs by SRB assay relative to control; type: functional; conditions: UACC-62, 48 h, read-out: GI; method in brief: as §2
[7] = Growth inhibition of human HOP92 cells at 10 uM after 48 hrs by SRB assay relative to control; type: functional; conditions: HOP-92, 48 h, read-out: GI; method in brief: as §1
[8] = Growth inhibition of human UACC257 cells at 10 uM after 48 hrs by SRB assay relative to control; type: functional; conditions: UACC-257, 48 h, read-out: GI; method in brief: as §2
[9] = Growth inhibition of human SKOV3 cells at 10 uM after 48 hrs by SRB assay relative to control; type: functional; conditions: SK-OV-3, 48 h, read-out: GI; method in brief: as §2
[10] = Growth inhibition of human Caki1 cells at 10 uM after 48 hrs by SRB assay relative to control; type: functional; conditions: CAKI-1, 48 h, read-out: GI; method in brief: as §1
[11] = Growth inhibition of human SN12C cells at 10 uM after 48 hrs by SRB assay relative to control; type: functional; conditions: read-out: GI; method in brief: as §2
[12] = target: T1, Dihydrofolate reductase (Bos taurus, UniProt P00376); assay: Inhibition of bovine liver DHFR preincubated for 2 mins followed by addition of FH2 as substrate and NADPH
T1 sequence (P00376 whole entry): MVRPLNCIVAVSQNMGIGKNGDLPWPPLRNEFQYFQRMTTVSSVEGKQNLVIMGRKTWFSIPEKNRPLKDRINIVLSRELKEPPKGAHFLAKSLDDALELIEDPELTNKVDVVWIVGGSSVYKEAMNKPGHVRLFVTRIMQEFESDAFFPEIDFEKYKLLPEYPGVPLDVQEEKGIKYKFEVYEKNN

[13] = Growth inhibition of human U251 cells at 10 uM after 48 hrs by SRB assay relative to control; type: functional; conditions: U-251, 48 h, read-out: GI; method in brief: as §2
[14] = Growth inhibition of human MDA-MB-231 cells at 10 uM after 48 hrs by SRB assay relative to control; type: functional; conditions: MDA-MB-231, 48 h, read-out: GI; method in brief: as §1
[15] = Growth inhibition of human UO31 cells at 10 uM after 48 hrs by SRB assay relative to control; type: functional; conditions: UO-31, 48 h, read-out: GI; method in brief: as §2
[16] = Growth inhibition of human SF268 cells at 10 uM after 48 hrs by SRB assay relative to control; type: functional; conditions: SF-268, 48 h, read-out: GI; method in brief: as §1
[17] = Growth inhibition of human SF539 cells at 10 uM after 48 hrs by SRB assay relative to control; type: functional; conditions: SF-539, 48 h, read-out: GI; method in brief: as §1
[18] = Growth inhibition of human HT-29 cells at 10 uM after 48 hrs by SRB assay relative to control; type: functional; conditions: HT-29, 48 h, read-out: GI; method in brief: as §1
[19] = Growth inhibition of human A549 cells at 10 uM after 48 hrs by SRB assay relative to control; type: functional; conditions: A549, 48 h, read-out: GI; method in brief: as §1
[20] = Growth inhibition of human OVCAR4 cells at 10 uM after 48 hrs by SRB assay relative to control; type: functional; conditions: OVCAR-4, 48 h, read-out: GI; method in brief: as §1
[21] = Growth inhibition of human MOLT4 cells at 10 uM after 48 hrs by SRB assay relative to control; type: functional; conditions: MOLT-4, 48 h, read-out: GI; method in brief: as §1
[22] = Growth inhibition of human SR cells at 10 uM after 48 hrs by SRB assay relative to control; type: functional; conditions: read-out: GI; method in brief: as §2
[23] = Growth inhibition of human HCC2998 cells at 10 uM after 48 hrs by SRB assay relative to control; type: functional; conditions: HCC 2998, 48 h, read-out: GI; method in brief: as §1
[24] = Growth inhibition of human SK-MEL-5 cells at 10 uM after 48 hrs by SRB assay relative to control; type: functional; conditions: SK-MEL-5, 48 h, read-out: GI; method in brief: as §2
[25] = Growth inhibition of human OVCAR8 cells at 10 uM after 48 hrs by SRB assay relative to control; type: functional; conditions: OVCAR-8, 48 h, read-out: GI; method in brief: as §1
[26] = Growth inhibition of human Hs 578T cells at 10 uM after 48 hrs by SRB assay relative to control; type: functional; conditions: read-out: GI; method in brief: as §1
[27] = Growth inhibition of human NCI-322M cells at 10 uM after 48 hrs by SRB assay relative to control; type: functional; conditions: read-out: GI; method in brief: as §1
[28] = Growth inhibition of human MCF7 cells at 10 uM after 48 hrs by SRB assay relative to control; type: functional; conditions: MCF7, 48 h, read-out: GI; method in brief: as §1

Compound	inhibition of growth at 10 µM [1] [%]	inhibition of growth at 10 µM [2] [%]	inhibition of growth at 10 µM [3] [%]	inhibition of growth at 10 µM [4] [%]	inhibition of growth at 10 µM [5] [%]	inhibition of growth at 10 µM [6] [%]	inhibition of growth at 10 µM [7] [%]	inhibition of growth at 10 µM [8] [%]	inhibition of growth at 10 µM [9] [%]	inhibition of growth at 10 µM [10] [%]	inhibition of growth at 10 µM [11] [%]	IC50 [12] [nM]	inhibition of growth at 10 µM [13] [%]	inhibition of growth at 10 µM [14] [%]	inhibition of growth at 10 µM [15] [%]	inhibition of growth at 10 µM [16] [%]	inhibition of growth at 10 µM [17] [%]	inhibition of growth at 10 µM [18] [%]	inhibition of growth at 10 µM [19] [%]	inhibition of growth at 10 µM [20] [%]	other results
COc1cc2nc(SCc3cc(OC)c(OC)c(OC)c3)n(-c3ccccc3OC)c(=O)c2cc1OC	22.7	22	< 10	21.1	74.6	27.5	34.2	< 10	< 10	57.1	< 10	800	13.2	22.6	63.7	30.1	10.1	33.4	12	16.9	inhibition of growth at 10 µM [21]: 53.2%; inhibition of growth at 10 µM [22]: 76.2%; inhibition of growth at 10 µM [23]: < 10%; inhibition of growth at 10 µM [24]: < 10%; inhibition of growth at 10 µM [25]: 15.4%; inhibition of growth at 10 µM [26]: 39.2%; inhibition of growth at 10 µM [27]: 14.9%; inhibition of growth at 10 µM [28]: 23%
COc1cc(CSc2nc3ccc(Cl)cc3c(=O)n2-c2ccccc2)cc(OC)c1OC	20.7	31.1	10.7	< 10	18.3	35.9	11.1	10.3	< 10	26.1	24	800	11.4	37	52.2	22.3	21.1	33	26.1	18.3	inhibition of growth at 10 µM [21]: 30.3%; inhibition of growth at 10 µM [22]: 54.4%; inhibition of growth at 10 µM [23]: 20%; inhibition of growth at 10 µM [24]: 18.8%; inhibition of growth at 10 µM [25]: 15.7%; inhibition of growth at 10 µM [26]: < 10%; inhibition of growth at 10 µM [27]: 14.3%; inhibition of growth at 10 µM [28]: 23.1%
COc1ccc(-n2c(SCc3cc(OC)c(OC)c(OC)c3)nc3ccc(Cl)cc3c2=O)cc1	18	25.9	< 10	< 10	49.1	33.9	42.9	11.2	< 10	33	18.3	3000	< 10	36.8	52.1	15.2	12.7	17	20.2	28.3	inhibition of growth at 10 µM [21]: 27.6%; inhibition of growth at 10 µM [22]: < 10%; inhibition of growth at 10 µM [23]: < 10%; inhibition of growth at 10 µM [24]: 15.1%; inhibition of growth at 10 µM [25]: 13.7%; inhibition of growth at 10 µM [26]: 13.9%; inhibition of growth at 10 µM [27]: < 10%; inhibition of growth at 10 µM [28]: 15.6%
COc1ccc(CSc2nc3cc(OC)c(OC)cc3c(=O)n2-c2ccc(OC)cc2OC)cc1	16.6	24.5	< 10	< 10	41.4	19.8	24.5	< 10	< 10	31.3	< 10	300	< 10	24.6	44.6	13.7	< 10	12	19.2	16.8	inhibition of growth at 10 µM [21]: 20.6%; inhibition of growth at 10 µM [22]: 40.6%; inhibition of growth at 10 µM [23]: < 10%; inhibition of growth at 10 µM [24]: 19.5%; inhibition of growth at 10 µM [25]: 10.8%; inhibition of growth at 10 µM [26]: 13.3%; inhibition of growth at 10 µM [27]: 19.4%; inhibition of growth at 10 µM [28]: 16.9%
